Series [1] deals with Eukaryotic elongation factor 2 kinase (Homo sapiens) (UniProt O00418). As to the kind of experiment: Inhibition of human EF2K assessed as remaining activity at 10 uM in presence of ATP by radiometric kinase assay relative to control.
The target in series [2] is Dual specificity mitogen-activated protein kinase kinase 2 (Homo sapiens) (UniProt P36507). As to the kind of experiment: Inhibition of human MKK2 assessed as remaining activity at 10 uM in presence of ATP by radiometric kinase assay relative to control.
Series [3] is described as follows: AUC (0 to infinity) in BALB/C mouse spleen at 10 mg/kg, po by LC/MS-MS analysis. The series is classed as ADME, organism-based.
The target in series [4] is MAP/microtubule affinity-regulating kinase 3 (Homo sapiens, UniProt P27448). The experiment in a line: Inhibition of human MARK3 by FRET based Z-LYTE kinase assay.
Series [5] in a line: Toxicity in Emu-Myc driven transgenic mouse transplant model of B-cell lymphoma assessed as change in body temperature at 150 mg/kg, po administered for 9 days. Type of series: organism-based. As to conditions: in vivo, 216 h, time 9 day.
For series [6], the system named is HT-29. As to the kind of experiment: Induction of cell cycle arrest in human HT-29 cells assessed as decrease in accumulation of cells at G0/G1 phase at 1 to 5 uM incubated for 24 hrs by BrdU and PI staining based flow cytometry analysis. The series is classed as functional. Conditions: dose 1-5 µM. The method in brief: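 HT29 cells exposed for 24h, stained with bromodeoxyuridine and propidium iodide, and cell-cycle distribution measured by flow cytometry.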

The subject of series [7] is Mus musculus. The experiment in a line: In vivo inhibition of total CHK1 in CRTac:Ncr-Fox1 athymic mouse xenografted with human Calu-6 cells at 150 mg/kg, po in presence of gemcitabine and carboplatin by Western blotting analysis. Type of series: functional, organism-based. The method in brief:
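Female CRTac:Ncr-Fox1(nu) athymic mice carried s.c. Calu6 xenografts. Tumors were taken 6h after the last inhibitor dose, lysed in CHAPS buffer, and immunoblotted with GAPDH as loading control.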
A general note: Xenograft models place foreign cells or tissue in a host animal.

In series [8] the test system is Mus musculus. As to the kind of experiment: In vivo inhibition of CHK1 in CRTac:Ncr-Fox1 mouse xenografted with human HT-29 cells assessed as reduction of phosphorylation of CHK1 on S296 at 100 mg/kg, po administered for 24 hrs by Western blotting analysis. Type of series: functional, organism-based. A digest of the protocol:
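HT29 s.c. xenografts in female athymic nude mice. Single gemcitabine dose 100mg/kg i.v. on day 0, then one inhibitor dose 50 or 100mg/kg p.o. (DPTW vehicle) 24h later. Tumors taken 24h after the last dose, western blotted, and signals quantified by normalizing to GAPDH.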

The target of series [9] is Serine/threonine-protein kinase pim-2 (Homo sapiens) (UniProt Q9P1W9). As to the kind of experiment: Inhibition of human PIM2 assessed as remaining activity at 10 uM in presence of ATP by radiometric kinase assay relative to control.
Series [10] concerns SW-620. As to the kind of experiment: Induction of apoptosis in human SW620 cells assessed as increased in cleaved PARP in presence of gemcitabine by Western blotting analysis. The series is classed as functional, cell-based. For orientation: A western blot detects proteins with antibodies after separation by electrophoresis.
The nature of series [11]: Tmax in BALB/C mouse spleen at 10 mg/kg, iv by LC/MS-MS analysis. Type of series: ADME, organism-based.
Series [12] has as its target Inhibitor of nuclear factor kappa-B kinase subunit beta (Homo sapiens) (UniProt O14920). As to the kind of experiment: Inhibition of human IKKb assessed as remaining activity at 10 uM in presence of ATP by radiometric kinase assay relative to control.
Series [13] addresses Interleukin-1 receptor-associated kinase 4 (Homo sapiens) (UniProt Q9NWZ3). The experiment in a line: Inhibition of human IRAK4 assessed as remaining activity at 10 uM in presence of ATP by radiometric kinase assay relative to control.
Series [14] concerns the target Serine/threonine-protein kinase TBK1 (Homo sapiens) (UniProt Q9UHD2). As to the kind of experiment: Inhibition of human TBK1 assessed as remaining activity at 10 uM in presence of ATP by radiometric kinase assay relative to control.
Series [15] can be described thus: Half life in BALB/C mouse plasma at 10 mg/kg, po by LC/MS-MS analysis. The series is classed as ADME, organism-based. The method in brief:
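Female BALB/c mice received a single bolus of 10mg/kg, either i.v. or p.o. The oral vehicle was DPTW (10% DMSO, 20% PEG400, 5% Tween 80, 65% water). Plasma and spleen homogenates were extracted with methanol containing internal standards. Drug levels were measured by LC/MS-MS, and pharmacokinetic parameters were calculated from the concentration-time profiles.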

Series [16] concerns the target Serine/threonine-protein kinase tousled-like 1 (Homo sapiens) (UniProt Q9UKI8). The experiment in a line: Inhibition of human TLK1 assessed as remaining activity at 10 uM in presence of ATP by radiometric kinase assay relative to control.
The target in series [17] is Tyrosine-protein kinase CSK (Homo sapiens) (UniProt P41240). As to the kind of experiment: Inhibition of human CSK assessed as remaining activity at 10 uM in presence of ATP by radiometric kinase assay relative to control.
Series [18] is described as follows: Cmax in BALB/C mouse spleen at 10 mg/kg, po by LC/MS-MS analysis. Type of series: ADME, organism-based. The method in brief: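 Female BALB/c mice received a single 10mg/kg bolus i.v. or p.o. Plasma (and spleen homogenate) extracted with methanol containing internal standards. Concentrations were measured by LC/MS-MS and PK parameters calculated with modelling software.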

In series [19] the test system is HT-29. The experiment in a line: Induction of apoptosis in human HT-29 cells assessed as phosphorylation of H2AX on S139 in presence of gemcitabine by Western blotting analysis. Type of series: functional, cell-based.
A short description of series [20]: Tmax in BALB/C mouse plasma at 10 mg/kg, iv by LC/MS-MS analysis. The series is classed as ADME, organism-based.
The target in series [21] is Ribosomal protein S6 kinase alpha-1 (Homo sapiens, UniProt Q15418). As to the kind of experiment: Inhibition of human RSK1 by 33P radiometric kinase assay.
Series [22] has as its target Dual specificity protein kinase TTK (Homo sapiens) (UniProt P33981). The experiment in a line: Inhibition of human TTK assessed as remaining activity at 10 uM in presence of ATP by radiometric kinase assay relative to control.
In series [23] the target is Serine/threonine-protein kinase BRSK2 (Homo sapiens) (UniProt Q8IWQ3). As to the kind of experiment: Inhibition of human BRSK2 assessed as remaining activity at 10 uM in presence of ATP by radiometric kinase assay relative to control.

The record followed here is ChEMBL document CHEMBL5653622 (Oncotarget, 2016).

Activity calls are given as the source filed them. No cut-off for these calls is given here.

As a reminder, the AUC(0-inf) is total exposure, with the tail of the curve extrapolated. A lower AUC(0-inf) goes with less exposure. As usually defined, the IC50 is the concentration that inhibits the measured activity by half. The term Tmax denotes the time at which the peak concentration occurs. As a reminder, the half-life is the time in which the quantity being followed falls by half. A low value points to rapid decline. Usually Cmax stands for the peak of the concentration-time curve.

Sequence of Serine/threonine-protein kinase pim-2 (Homo sapiens) (Q9P1W9 whole entry, looked up): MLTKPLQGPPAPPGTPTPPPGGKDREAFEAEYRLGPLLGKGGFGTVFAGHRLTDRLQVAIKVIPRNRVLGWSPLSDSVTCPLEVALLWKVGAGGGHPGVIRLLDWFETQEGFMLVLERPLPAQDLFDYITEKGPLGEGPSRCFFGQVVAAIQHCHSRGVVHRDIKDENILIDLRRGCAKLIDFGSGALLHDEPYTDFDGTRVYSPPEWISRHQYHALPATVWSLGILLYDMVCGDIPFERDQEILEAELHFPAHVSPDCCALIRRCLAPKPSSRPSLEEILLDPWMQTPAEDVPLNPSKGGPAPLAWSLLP
Sequence of Dual specificity protein kinase TTK (Homo sapiens) (P33981 whole entry): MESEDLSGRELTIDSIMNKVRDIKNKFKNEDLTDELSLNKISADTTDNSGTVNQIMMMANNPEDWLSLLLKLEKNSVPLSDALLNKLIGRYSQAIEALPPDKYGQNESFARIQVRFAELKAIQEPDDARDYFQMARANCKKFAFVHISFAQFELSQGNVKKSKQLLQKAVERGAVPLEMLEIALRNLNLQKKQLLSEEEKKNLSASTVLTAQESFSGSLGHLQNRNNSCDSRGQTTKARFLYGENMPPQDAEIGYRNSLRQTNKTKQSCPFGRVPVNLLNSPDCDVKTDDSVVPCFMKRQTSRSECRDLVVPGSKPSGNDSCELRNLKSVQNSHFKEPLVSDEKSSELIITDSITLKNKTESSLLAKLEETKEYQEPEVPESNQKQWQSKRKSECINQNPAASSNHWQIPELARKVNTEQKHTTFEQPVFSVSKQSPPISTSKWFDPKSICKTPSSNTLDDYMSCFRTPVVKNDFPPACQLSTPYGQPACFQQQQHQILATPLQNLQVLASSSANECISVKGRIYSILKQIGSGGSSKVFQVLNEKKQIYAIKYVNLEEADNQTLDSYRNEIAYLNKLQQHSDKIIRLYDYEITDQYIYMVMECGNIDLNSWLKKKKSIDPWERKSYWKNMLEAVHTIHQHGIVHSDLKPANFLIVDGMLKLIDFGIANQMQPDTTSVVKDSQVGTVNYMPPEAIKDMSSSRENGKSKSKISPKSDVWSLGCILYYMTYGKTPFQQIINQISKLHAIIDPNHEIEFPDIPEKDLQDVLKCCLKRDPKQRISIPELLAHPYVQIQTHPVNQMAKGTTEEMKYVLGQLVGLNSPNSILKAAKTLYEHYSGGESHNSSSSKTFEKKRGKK
Sequence of Serine/threonine-protein kinase BRSK2 (Homo sapiens) (Q8IWQ3 whole entry): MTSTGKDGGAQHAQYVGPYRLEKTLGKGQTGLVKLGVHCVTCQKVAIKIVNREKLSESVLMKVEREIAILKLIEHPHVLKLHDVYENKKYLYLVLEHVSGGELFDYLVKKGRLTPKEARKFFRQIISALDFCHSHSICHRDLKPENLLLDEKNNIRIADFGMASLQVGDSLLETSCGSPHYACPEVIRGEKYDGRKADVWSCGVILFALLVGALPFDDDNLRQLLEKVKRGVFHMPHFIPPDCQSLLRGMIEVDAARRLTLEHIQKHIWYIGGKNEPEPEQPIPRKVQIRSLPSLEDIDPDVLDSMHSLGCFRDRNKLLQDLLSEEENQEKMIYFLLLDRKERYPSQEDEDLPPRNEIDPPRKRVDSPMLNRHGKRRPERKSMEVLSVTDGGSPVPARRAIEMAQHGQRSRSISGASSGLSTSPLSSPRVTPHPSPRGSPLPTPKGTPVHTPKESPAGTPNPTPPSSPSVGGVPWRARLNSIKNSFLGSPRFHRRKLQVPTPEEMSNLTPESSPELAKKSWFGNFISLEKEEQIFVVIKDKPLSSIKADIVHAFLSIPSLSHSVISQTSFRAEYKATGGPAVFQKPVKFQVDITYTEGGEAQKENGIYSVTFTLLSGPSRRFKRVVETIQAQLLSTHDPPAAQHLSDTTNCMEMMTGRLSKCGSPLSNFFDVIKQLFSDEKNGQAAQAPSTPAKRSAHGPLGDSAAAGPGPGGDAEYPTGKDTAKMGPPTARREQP
Sequence of MAP/microtubule affinity-regulating kinase 3 (P27448 whole entry): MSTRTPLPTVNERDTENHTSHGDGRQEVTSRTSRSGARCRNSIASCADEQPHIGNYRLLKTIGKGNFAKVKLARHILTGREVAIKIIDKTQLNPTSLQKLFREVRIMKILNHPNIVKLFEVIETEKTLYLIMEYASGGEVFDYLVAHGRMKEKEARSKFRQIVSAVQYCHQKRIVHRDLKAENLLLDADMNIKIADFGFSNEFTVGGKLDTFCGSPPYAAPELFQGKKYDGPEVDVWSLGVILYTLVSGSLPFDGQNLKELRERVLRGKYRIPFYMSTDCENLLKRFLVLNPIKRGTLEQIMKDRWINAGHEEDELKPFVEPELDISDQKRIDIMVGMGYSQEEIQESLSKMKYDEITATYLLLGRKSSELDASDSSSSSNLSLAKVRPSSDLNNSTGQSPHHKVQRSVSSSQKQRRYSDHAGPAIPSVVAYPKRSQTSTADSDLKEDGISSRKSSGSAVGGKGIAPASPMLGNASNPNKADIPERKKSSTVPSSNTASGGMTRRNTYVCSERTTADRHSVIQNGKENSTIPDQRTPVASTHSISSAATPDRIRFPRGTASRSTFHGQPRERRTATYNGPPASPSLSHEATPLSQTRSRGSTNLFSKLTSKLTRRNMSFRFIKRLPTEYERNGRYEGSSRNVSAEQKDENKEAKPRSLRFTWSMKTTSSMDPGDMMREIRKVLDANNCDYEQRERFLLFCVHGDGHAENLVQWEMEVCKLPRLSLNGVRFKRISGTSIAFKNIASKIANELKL
Sequence of Inhibitor of nuclear factor kappa-B kinase subunit beta (Homo sapiens) (O14920 whole entry): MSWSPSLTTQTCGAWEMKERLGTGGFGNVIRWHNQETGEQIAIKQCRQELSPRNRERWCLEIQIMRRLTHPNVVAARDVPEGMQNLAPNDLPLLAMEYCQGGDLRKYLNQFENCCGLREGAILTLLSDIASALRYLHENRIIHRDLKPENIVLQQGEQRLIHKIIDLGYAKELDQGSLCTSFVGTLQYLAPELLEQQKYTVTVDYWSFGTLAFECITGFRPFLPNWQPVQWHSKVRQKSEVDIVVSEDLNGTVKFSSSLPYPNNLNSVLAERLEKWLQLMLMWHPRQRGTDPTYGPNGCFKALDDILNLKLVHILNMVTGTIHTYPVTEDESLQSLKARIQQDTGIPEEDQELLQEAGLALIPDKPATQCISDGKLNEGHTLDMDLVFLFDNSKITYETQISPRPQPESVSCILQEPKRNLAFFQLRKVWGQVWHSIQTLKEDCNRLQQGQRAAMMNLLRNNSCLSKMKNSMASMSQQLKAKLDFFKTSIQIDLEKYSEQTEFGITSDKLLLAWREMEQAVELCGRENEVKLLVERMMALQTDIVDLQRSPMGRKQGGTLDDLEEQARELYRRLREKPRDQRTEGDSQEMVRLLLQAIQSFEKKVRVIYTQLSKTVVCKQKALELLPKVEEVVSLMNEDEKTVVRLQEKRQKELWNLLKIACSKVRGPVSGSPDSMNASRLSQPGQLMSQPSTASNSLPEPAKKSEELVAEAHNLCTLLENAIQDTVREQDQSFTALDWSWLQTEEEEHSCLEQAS
Sequence of Interleukin-1 receptor-associated kinase 4 (Homo sapiens) (Q9NWZ3 whole entry): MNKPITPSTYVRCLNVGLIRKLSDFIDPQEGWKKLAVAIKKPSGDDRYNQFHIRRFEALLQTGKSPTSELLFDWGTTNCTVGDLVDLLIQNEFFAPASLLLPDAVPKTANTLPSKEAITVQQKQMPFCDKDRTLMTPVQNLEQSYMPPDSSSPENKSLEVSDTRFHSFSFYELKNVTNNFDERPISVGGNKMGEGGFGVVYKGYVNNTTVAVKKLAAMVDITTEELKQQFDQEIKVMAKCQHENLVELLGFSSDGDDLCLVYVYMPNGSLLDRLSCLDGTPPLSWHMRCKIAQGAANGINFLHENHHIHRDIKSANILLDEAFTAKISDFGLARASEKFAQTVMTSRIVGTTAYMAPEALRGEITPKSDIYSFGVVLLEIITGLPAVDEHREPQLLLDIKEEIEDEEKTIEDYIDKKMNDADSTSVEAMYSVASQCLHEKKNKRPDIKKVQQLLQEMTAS
Sequence of Dual specificity mitogen-activated protein kinase kinase 2 (Homo sapiens) (P36507 whole entry): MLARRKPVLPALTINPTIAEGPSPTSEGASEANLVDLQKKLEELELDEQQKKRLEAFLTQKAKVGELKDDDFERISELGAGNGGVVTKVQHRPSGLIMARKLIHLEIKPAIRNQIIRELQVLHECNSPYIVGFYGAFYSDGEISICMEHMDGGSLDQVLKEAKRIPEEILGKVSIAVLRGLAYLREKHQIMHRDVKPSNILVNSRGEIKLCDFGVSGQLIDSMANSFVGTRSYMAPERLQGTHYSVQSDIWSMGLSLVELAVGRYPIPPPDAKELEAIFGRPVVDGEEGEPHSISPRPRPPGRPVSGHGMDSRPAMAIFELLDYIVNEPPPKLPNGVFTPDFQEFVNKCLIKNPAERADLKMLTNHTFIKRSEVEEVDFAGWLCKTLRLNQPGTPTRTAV
Sequence of Serine/threonine-protein kinase TBK1 (Homo sapiens) (Q9UHD2 whole entry): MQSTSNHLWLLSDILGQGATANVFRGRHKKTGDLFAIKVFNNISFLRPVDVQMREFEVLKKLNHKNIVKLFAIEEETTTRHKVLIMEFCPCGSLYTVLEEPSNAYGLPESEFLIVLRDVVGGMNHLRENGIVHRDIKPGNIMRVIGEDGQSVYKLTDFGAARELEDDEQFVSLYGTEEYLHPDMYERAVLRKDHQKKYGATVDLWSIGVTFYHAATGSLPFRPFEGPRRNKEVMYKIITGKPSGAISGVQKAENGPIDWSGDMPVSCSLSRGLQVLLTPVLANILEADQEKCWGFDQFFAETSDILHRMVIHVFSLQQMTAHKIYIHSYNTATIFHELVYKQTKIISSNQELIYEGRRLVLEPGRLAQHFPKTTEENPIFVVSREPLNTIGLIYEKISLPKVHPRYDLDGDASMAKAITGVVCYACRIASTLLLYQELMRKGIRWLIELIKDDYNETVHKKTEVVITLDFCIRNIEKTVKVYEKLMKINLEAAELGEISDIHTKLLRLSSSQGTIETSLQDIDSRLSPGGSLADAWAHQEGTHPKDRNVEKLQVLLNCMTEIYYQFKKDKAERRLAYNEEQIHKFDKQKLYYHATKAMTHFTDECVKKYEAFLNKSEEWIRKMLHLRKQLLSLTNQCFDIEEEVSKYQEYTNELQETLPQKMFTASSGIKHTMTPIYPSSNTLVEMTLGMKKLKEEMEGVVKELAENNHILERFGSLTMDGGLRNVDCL

In the case of `N#Cc1cnc(Nc2cc(NC[C@H]3CNCCO3)c(C(F)(F)F)cn2)cn1` [SRA-737], the Activity in series [1] was 98%; in series [2], 61%; in series [5], “Non-Toxic”; in [9], 88%; in series [12], 91%; in [13] it was 73%. Besides, the Activity amounted to 71% in series [14]; 59% in [16]; 82% in series [17]; 36% in [22]; 35% in series [23]. The compound further came in with an AUC(0-inf) in series [3] of 223 µM·h. The IC50 in series [4] came out at 698 nM; in series [21], 362 nM. The result in [6], in series [8], in series [10] and in series [19] was Active. Further, in series [7], the inhibition result was “Active”. For the same compound, the time of peak concentration (Tmax) in series [11] is 30 min; in series [20], 4.98 min. Moreover, in series [15], the half-life was 171 min. Also, the Cmax in [18] was found to be 30.1 µM.
